According to the array DNA melting data of Ke et al. (doi:10.1101/2024.01.08.574731):

Columns and labels:
[1] = melting temperature; fluorescence melt of hairpins on a sequencing array, two-state fit, raised by 9.35 °C to match UV melts; conditions: sodium 0.088 M
Outline: (§1)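 With Cy3 and quencher oligos annealed, library hairpins on a sequenced MiSeq flow cell were imaged for Cy3 fluorescence in 50 mM Na-HEPES pH 8.0, 25 mM NaCl, in 2.5 °C steps up to 60 °C. Melting temperature and folding enthalpy were derived from bootstrapped two-state fits of signals normalised to pre-quench Cy3 and to control constructs. Four replicates were combined by inverse variance, with fitted temperatures raised by 9.35 °C to match UV melts.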

[2] = folding enthalpy; higher = less favourable; fluorescence melt of hairpins on a sequencing array, two-state fit; conditions: sodium 0.088 M
Outline: as §1

| Sequence | Tm [1] | folding enthalpy [2] |
| --- | --- | --- |
| GTGAGCGAAAGCTTCAC ((((((....))).))) | 50.9 °C | -19.1 kcal/mol |
| GTGAGCGAAAGCTTTCAC ((((((....)))..))) | 32.3 °C | -10.7 kcal/mol |
| GTGAGCGGAAACACTCAC (((((.(....).))))) | 47.7 °C | -43.7 kcal/mol |
| GTGAGCGGAAACGCTCGC (.(((((....))))).) | 62.7 °C | -18.4 kcal/mol |
| GTGAGCGGAAACGTTCAC ((((.((....)).)))) | 52.8 °C | -41.2 kcal/mol |
| GTGAGGGGAAACCCTTAC ((.((((....)))).)) | 44.5 °C | -26.7 kcal/mol |
| GTGAGTCCGAAAGGACAC (((..(((....)))))) | 49.6 °C | -13.1 kcal/mol |
| GTGAGTGGAAACACTTGC (..((((....))))..) | 36.4 °C | -23.9 kcal/mol |
| GTGATACGAAAGTACAC (((.(((....)))))) | 43.7 °C | -25.8 kcal/mol |
| GTGATAGGAAACCATCAC (((((.(....).))))) | 39.3 °C | -34.9 kcal/mol |
| GTGATAGGAAACTATTAC ((.((((....)))).)) | 34.1 °C | -25.8 kcal/mol |
| GTGATCCGAAAGGAACAC (((.(((....))).))) | 53.6 °C | -27.5 kcal/mol |
| GTGATCGAAAGATGACAC ((((((....)))..))) | 33.4 °C | -16.2 kcal/mol |
| GTGATCGCGAAAGCGCAC (((..(((....)))))) | 35.6 °C | -12.6 kcal/mol |
| GTGATCGGAAACGATCAC (((((((....))))))) | 68.6 °C | -42.3 kcal/mol |
| GTGATCGGAAACGATTAC ((.((((....)))).)) | 48.2 °C | -24.4 kcal/mol |
| GTGATGACGAAAGTCCAC (((..(((....)))))) | 35.1 °C | -18.4 kcal/mol |
| GTGATGGGAAACTATCAC (((((.(....).))))) | 45.6 °C | -32.2 kcal/mol |
| GTGATTCCGAAAGGACAC (((..(((....)))))) | 31.1 °C | -15.3 kcal/mol |
| GTGATTGGAAACAGTCAC ((((.((....)).)))) | 45.4 °C | -36.6 kcal/mol |
| GTGCAACGAAAGTTCAC (((.(((....)))))) | 45.7 °C | -13.2 kcal/mol |
| GTGCAACGAAAGTTTCAC (((.(((....))).))) | 41 °C | -21.4 kcal/mol |
| GTGCACGAAAGTGAACAC ((((((....)))..))) | 52 °C | -15.4 kcal/mol |

| Sequence | Tm [1] | folding enthalpy [2] |
| --- | --- | --- |
| GTGCACGAAAGTGAGCAC ((((((....)))..))) | 51.6 °C | -32.4 kcal/mol |
| GTGCACGAAAGTGTCAC ((((((....))).))) | 54.5 °C | -22.3 kcal/mol |
| GTGCACGAAAGTGTGCAC ((((((....)))..))) | 62.6 °C | -34 kcal/mol |
| GTGCACGGAAACGTGTAC ((.((((....)))).)) | 55.8 °C | -41.8 kcal/mol |
| GTGCACTCGAAAGAGCAC (((..(((....)))))) | 45.2 °C | -27.8 kcal/mol |
| GTGCAGGGAAACTTGCGC (.(((.(....).))).) | 42 °C | -31.2 kcal/mol |
| GTGCATCCGAAAGGACAC (((..(((....)))))) | 38.2 °C | -11.7 kcal/mol |
| GTGCCAACGAAAGTTCAC (((..(((....)))))) | 36.3 °C | -4.38 kcal/mol |
| GTGCCACGAAAGTGCCAC (((.(((....))).))) | 47.6 °C | -20.5 kcal/mol |
| GTGCCACGAAAGTGTCAC (((.(((....))).))) | 53.1 °C | -30 kcal/mol |
| GTGCCAGGAAACCGGCAC (((((.(....).))))) | 59.2 °C | -42.2 kcal/mol |
| GTGCCCCGAAAGGGACAC (((.(((....))).))) | 62.5 °C | -42.9 kcal/mol |
| GTGCCCGAAAGGGGCCAC ((((((....)))..))) | 47.7 °C | -10.9 kcal/mol |
| GTGCCCGAAAGGGTCCAC ((((((....)))..))) | 41 °C | -10.3 kcal/mol |
| GTGCCCGAAAGGGTTCAC ((((((....)))..))) | 41.1 °C | -11.8 kcal/mol |
| GTGCCCGCGAAAGCGCAC (((..(((....)))))) | 45.5 °C | -13.5 kcal/mol |
| GTGCCGCCGAAAGGCCAC (((..(((....)))))) | 60 °C | -9.13 kcal/mol |
| GTGCCGGCGAAAGCCCAC (((..(((....)))))) | 59.9 °C | -6.81 kcal/mol |
| GTGCCGGGAAACCGGCGC (.(((((....))))).) | 67.3 °C | -18.2 kcal/mol |
| GTGCCGTCGAAAGACCAC (((..(((....)))))) | 49.7 °C | -6.11 kcal/mol |
| GTGCCTCGAAAGAGCAC (((.(((....)))))) | 53.5 °C | -28.5 kcal/mol |
| GTGCGAACGAAAGTTCAC (((..(((....)))))) | 53.3 °C | -12.1 kcal/mol |
| GTGCGACCGAAAGGTCAC (((..(((....)))))) | 60 °C | -13.1 kcal/mol |

| Sequence | Tm [1] | folding enthalpy [2] |
| --- | --- | --- |
| GTGCGAGCGAAAGCTCAC (((..(((....)))))) | 59.4 °C | -12.2 kcal/mol |
| GTGCGATCGAAAGATCAC (((..(((....)))))) | 44.4 °C | -18.2 kcal/mol |
| GTGCGCCCGAAAGGGCAC (((..(((....)))))) | 64.3 °C | -10.4 kcal/mol |
| GTGCGCCGAAAGGCTCAC (((.(((....))).))) | 56.9 °C | -29.1 kcal/mol |
| GTGCGCGAAAGCGACCAC ((((((....)))..))) | 43.8 °C | -10.4 kcal/mol |
| GTGCGCGAAAGCGAGCAC ((((((....)))..))) | 57.7 °C | -25.5 kcal/mol |
| GTGCGCGAAAGCGTTCAC ((((((....)))..))) | 39.9 °C | -11.3 kcal/mol |
| GTGCGCGGAAACACGCAC (((((.(....).))))) | 59.7 °C | -46.6 kcal/mol |
| GTGCGGCGAAAGCCACAC (((.(((....))).))) | 62.1 °C | -29.2 kcal/mol |
| GTGCGGGGAAACTCGCAC (((((.(....).))))) | 61.2 °C | -40.1 kcal/mol |
| GTGCGTGGAAACACACAC (((.(((....))).))) | 48.6 °C | -37.9 kcal/mol |
| GTGCGTGGAAACACGCGC (.(((((....))))).) | 65.9 °C | -18 kcal/mol |
| GTGCGTGGAAACACGTAC ((.((((....)))).)) | 56.1 °C | -32.8 kcal/mol |
| GTGCGTGGAAACATGCGC (.((.((....)).)).) | 49.5 °C | -29.6 kcal/mol |
| GTGCGTGGAAACGCGTAC ((.((.(....).)).)) | 42.7 °C | -10.9 kcal/mol |
| GTGCTAGAAATAGCAC ((((((....)))))) | 56.5 °C | -40.3 kcal/mol |
| GTGCTAGGAAACTAACAC (((.(((....))).))) | 34.4 °C | -27.7 kcal/mol |
| GTGCTAGGAAACTAGCGC (.(((((....))))).) | 53.5 °C | -39.6 kcal/mol |
| GTGCTAGGAAACTGGCAC ((((.((....)).)))) | 53.5 °C | -45.4 kcal/mol |
| GTGCTCCCGAAAGGGCAC (((..(((....)))))) | 49.8 °C | -19.9 kcal/mol |
| GTGCTCCGAAAGGACAC (((.(((....)))))) | 51.9 °C | -27.4 kcal/mol |
| GTGCTCCGAAAGGATCAC (((.(((....))).))) | 50.2 °C | -31.9 kcal/mol |
